PfG6PD inh – PfG6PD (Plasmodium falciparum) enzyme inhibition; PfGluPho enzyme, NADPH resazurin-diaphorase fluorescence; inhibition, % at 20 µM; 350,000 compounds, 0.78% hits; AID 504690;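 active = inhibition reaching at least a set limit at 20 µM in the primary screen, cut at about 59% in these data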;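 also: 0% = DMSO wells with substrate and 100% = DMSO wells lacking glucose-6-phosphate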
Exocytosis inh – blocks lytic granule exocytosis; 360,000 compounds, 0.66% hits; TALL-104 LAMP-1 surface exposure, flow cytometry; cells stimulated with thapsigargin and PMA; inhibition, % at 10 µM;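 active = inhibition above about 55%, limit read from the data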
ABHD5-PLIN5 inh – ABHD5-PLIN5 protein interaction inhibition; Q00G26+Q8WTS1; Split G. princeps luciferase complementation, luminescence, 4 h; inhibition, % at 4 µM; 360,000 compounds, 0.78% hits;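 active = inhibition above the mean inhibition across every tested compound plus 3 SD, cut at about 22% in these data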;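 also: 0% = DMSO only wells and the 100% control is not disclosed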
Target sequence (Q00G26 whole entry, looked up): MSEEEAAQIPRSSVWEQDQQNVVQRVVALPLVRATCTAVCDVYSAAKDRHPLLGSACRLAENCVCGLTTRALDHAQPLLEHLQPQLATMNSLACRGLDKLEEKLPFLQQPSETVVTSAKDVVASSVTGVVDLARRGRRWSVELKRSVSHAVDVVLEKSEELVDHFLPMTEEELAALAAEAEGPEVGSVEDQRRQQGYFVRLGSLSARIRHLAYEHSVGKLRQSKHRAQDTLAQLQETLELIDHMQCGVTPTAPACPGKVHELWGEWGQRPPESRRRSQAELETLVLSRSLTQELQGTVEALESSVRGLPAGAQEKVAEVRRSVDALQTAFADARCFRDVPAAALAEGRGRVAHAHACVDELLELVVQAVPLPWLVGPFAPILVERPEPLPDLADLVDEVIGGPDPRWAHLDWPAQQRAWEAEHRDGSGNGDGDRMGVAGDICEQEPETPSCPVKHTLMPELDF
Target sequence (Q8WTS1 whole entry, looked up): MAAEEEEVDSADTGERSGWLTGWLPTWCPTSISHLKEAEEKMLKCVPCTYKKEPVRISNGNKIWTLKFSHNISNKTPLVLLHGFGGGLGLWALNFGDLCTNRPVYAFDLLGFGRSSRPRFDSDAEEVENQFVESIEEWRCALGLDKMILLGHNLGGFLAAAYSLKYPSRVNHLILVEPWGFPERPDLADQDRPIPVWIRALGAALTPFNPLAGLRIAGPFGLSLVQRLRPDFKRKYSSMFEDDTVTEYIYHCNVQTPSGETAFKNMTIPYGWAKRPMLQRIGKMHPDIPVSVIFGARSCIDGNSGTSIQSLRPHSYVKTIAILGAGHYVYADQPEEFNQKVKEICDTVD
HKDC1 inhibitor – HKDC1 (human) hexokinase inhibition. 340,000 compounds, 0.16% hits. inhibition, % at 20 µM. recombinant HKDC1, G6PDH/diaphorase resazurin coupled fluorescence;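 active = inhibition above about 35% when tested at 20 µM, limit read from the data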;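 also: plate controls were DMSO wells with enzyme for no effect and DMSO wells lacking enzyme for full effect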
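Assay system: recombinant HKDC1 hexokinase; detection: coupled resazurin fluorescence, excitation 525 nm, emission 613 nm; benchmarks: DMSO-plus-enzyme-mix negative control, buffer-substituted positive control; compound dosing: single 20 µM dose; schedule: 90 min at room temperature in dark; also added: glucose plus 1 mM ATP as hexokinase substrates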
Starred values were filed as active, the others as inactive; · = no result given; ! = a repeat was not active. An excerpt weighted towards active compounds, which were near 2.2% of everything screened.

SMILES	PfG6PD inh	Exocytosis inh	ABHD5-PLIN5 inh	HKDC1 inhibitor
CC(=O)c1cc(O)c2ccccc2c1O	48	1	-24	44*
O=C(C[n+]1ccc(C(=O)N/N=C/c2ccc(OCc3ccccc3)cc2)cc1)c1ccccc1	-4	3	26*	-2
COc1cc(/C=C2\SC(=S)N(CCC(=O)Nc3cccc(O)c3)C2=O)cc(OC)c1OC	-4	85*	-1	1
COC(=O)C[C@@H]1C=C[C@H](NC(=O)c2cnccn2)[C@@H](CO)O1	·	-6	1	·
O=C(/C=C1\NC2(CCCC2)Cc2ccccc21)N1CCOCC1	-21	77*	2	-7
COc1ccccc1NC(=O)C(C)OC(=O)CCCOc1ccccc1 (configuration not stated)	-11	2	15	-2
CCN(CC(=O)Nc1ccc(OC)cc1)C(=O)c1ccc2[nH]c3c(c2c1)CC(C)CC3 (configuration not stated)	22	1	8	10
Cc1ccc(Nc2nnns2)cc1C	59*	2	1	1
COc1cccc(-c2nn(C)c3sc(C(=O)NCc4ccc5c(c4)OCO5)cc23)c1	17	8	-9	0
CCn1cc(C(=O)O)c(=O)c2cc(F)c(N/N=C/c3ccccc3[N+](=O)[O-])cc21	1	72*	2	-8
NC1=NC(=O)/C(=C/c2ccc(Cl)cc2Cl)S1	11	-4	3	1
CCCCNC(=O)c1onc(CSc2ccc(Cl)cc2)c1C(=O)NCCCC	45	70*	-11	2
N=c1c(S(=O)(=O)c2ccc(Cl)cc2)cc2c(=O)n3ccccc3nc2n1Cc1ccco1	1	9	28*	20
O=C1c2sc3nc4n(c(=O)c3c2CCC1Br)CCCCC4 (configuration not stated)	80*	-1	-14	9
Cc1ccc(Oc2nc3ccccn3c(=O)c2/C=C(\C#N)C(=O)NC2CCS(=O)(=O)C2)c(C)c1 (configuration not stated)	-1	79*	17	-4
c1ccc(CN=C2NN=C(c3cc4ccccc4o3)CS2)cc1	-15	-1	3	-2
CCCCN(C(=O)c1cc(Cl)nc2ccccc12)c1c(N)n(CCCC)c(=O)[nH]c1=O	-11	12	7	-3
C#CCOCCOCCOCCNc1nc(N2CCN(C(=O)CCCCCCCCCCNC(=O)Cn3cc(C[C@@H](C)O)nn3)CC2)nc(N2CCN(C(=O)CCCCCCCCCCNC(=O)[C@H](CCCCN)n3cc(C[C@@H](C)CC)nn3)CC2)n1	58	10	43*	-9
COC(=O)CCCC1=CC2=CC(=O)C(C)(OC(=O)c3cccs3)C(=O)C2=CN1Cc1ccc2c(c1)OCO2 (configuration not stated)	43	-1	-15	23
O=C(/C=C/c1ccc(Cl)cc1)c1ccc([N+](=O)[O-])o1	53	-2	21	54*
COc1ccc(C2=CC(=O)CCC2)cc1	6	94*	0	-1
CC(C)C(OC(=O)c1cccs1)C(=O)NCc1ccccc1 (configuration not stated)	-1	2	-6	-10
CC(C)NC(=O)c1cc(C2CCCCN2S(=O)(=O)c2ccc(C#N)cc2)on1 (configuration not stated)	·	-3	-8	·
N#CC(C#N)=C1C=CC=CN1/C(=C\c1ccco1)C(=O)c1ccc(Br)cc1	59*	86*	92*	20
Cc1ccc(NC(=O)C(=O)NCCCN2CC(C(=O)O)CC2=O)cc1 (configuration not stated)	2	-4	5	-6
SMILES	PfG6PD inh	Exocytosis inh	ABHD5-PLIN5 inh	HKDC1 inhibitor
O=C(NCC1CCCO1)C(=O)N/N=C/c1c(F)cccc1Cl (configuration not stated)	-4	-13	12	-2
Cc1cc(N/N=C/c2ccccc2O)c2ccccc2n1	11	76*	1	1
O=C(Nc1ccc(N2CCCC2)cc1)C(Cl)c1ccccc1 (configuration not stated)	88*	-2	2	8
CN1CCN(Cc2nc3ccccc3c(=O)n2Cc2nc(-c3ccc4ccccc4c3)cs2)CC1	19	65*!	10	-4
COc1ccc(/C=N/NC(=S)NCCc2ccccc2)cc1	27	64*	-17	0
CC(=O)NC(CC(=O)N1CCN(C(C)=O)CC1)c1ccccc1 (configuration not stated)	3	1	-5	-5
Cc1sc2c(c1C)C(=O)NC(c1ccccc1F)N2 (configuration not stated)	75*	-2	-17	-10
CCc1ccc(S(=O)(=O)Nc2ccc(O)c3c(=O)cc(-c4ccccc4Cl)oc23)cc1	-33	76*	-13	2
O=C(Nc1ccc(N2CCCC2)c(Cl)c1)c1ccco1	6	-3	1	-4
Cc1onc(-c2ccccc2)c1C(=O)OCC(=O)Nc1cc(S(=O)(=O)N2CCOCC2)ccc1Cl	7	16	-1	-2
O=C(CSc1ccccc1F)NC(=O)c1ccccc1Br	10	1	-7	6
CN1CCN(c2ccc(NC(=O)c3ccc(-c4ccc(Br)cc4)o3)cc2)CC1	1	76*	14	-2
CC(O)[C@H]1CC[C@H]2[C@@H]3CC[C@H]4C[C@@H](O)CC[C@]4(C)[C@H]3/C(=N/O)C[C@]12C (some centres not stated)	-6	82*	2	1
Cc1ccc(C=NNc2nc3c([nH]2)c(=O)n(C)c(=O)n3C)cc1	11	84*	0	-8
CCSc1ccccc1C(=O)NC1CCCCC1	-19	0	-4	6
CN(C)C(CNc1ccc(C(F)(F)F)cc1[N+](=O)[O-])c1ccccc1 (configuration not stated)	11	74*	-2	-3
COc1cccc(/C=N/NC(=O)c2cc3cc([N+](=O)[O-])ccc3s2)c1O	-14	69*	0	25
CC1CC1C(=O)OCC(=O)NNC(=O)c1ccc([N+](=O)[O-])cc1 (configuration not stated)	3	-1	3	-3
COc1ccc(-c2c[n+](CC(=O)N3c4ccccc4Sc4ccccc43)c3n2CCC3)cc1	0	2	12	-13
S=C(Nc1cccc(Cl)c1)N(CCCN1CCCC1)Cc1cccn1Cc1ccc(Cl)cc1	18	85*	17	-1
CCOC(=O)c1sc(NC(=O)CSc2n[nH]c(-c3ccccc3)n2)c(C#N)c1C	62*	2	-12	-2
COc1ccccc1C(C(=O)c1ccccc1)c1ccc2ccccc2c1 (configuration not stated)	·	12	-10	·
Nc1cc(N)nc(CS)n1	-14	-3	-4	-7
CC1=CC(C)(C)Nc2ccc(OC(=O)C(Cc3ccccc3)N3C(=O)c4ccccc4C3=O)cc21 (configuration not stated)	31	0	0	1
COc1ccc([N+](=O)[O-])cc1NCc1ccccc1C	12	1	-6	4
SMILES	PfG6PD inh	Exocytosis inh	ABHD5-PLIN5 inh	HKDC1 inhibitor
COCC(C)n1c(SC(C)C(=O)NC2CCCCC2C)nc2ccccc2c1=O (configuration not stated)	-3	0	0	-6
COc1ccc(C(=O)Nc2cc(C(=O)c3ccccc3)c(C)oc2=O)cc1	17	45	37*	11
O=C(CSc1nc(N2CCOCC2)nc(N2CCOCC2)n1)Nc1ccccc1F	-5	-3	-4	5
COc1cccc(C(=O)/C=C/c2ccc(SC)cc2)c1	6	4	23*	4
Cc1nnc(N/N=C/c2ccc(Br)cc2)n1N	57	78*	-27	7
Oc1ccc(N=Cc2ccc(OCc3ccccc3)cc2)cc1	87*	2	-2	0
CCCc1ccc(C2=Nn3c(nnc3C(C)C)SC2)cc1	60*	17	-3	-7
CC1=C(C(=O)OCCOC(C)C)C(c2cc3c(cc2Br)OCO3)C2=C(CCCC2=O)N1 (configuration not stated)	16	100*	-4	4

High-throughput results deposited in PubChem BioAssay by several laboratories.
